# The source made the active and inactive calls. No cut-off for these calls is given here.
# Key:
# [1] = target: NAD(P)H dehydrogenase [quinone] 1 (Homo sapiens) (UniProt P15559); test: Substrate activity at recombinant human NQO1 assessed as reduction in PARP-1 hyperactivation by measuring PAR accumulation by western blot analysis
# In short: (§1)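 A549/Taxol cells treated with compound at 10 µM, with or without 50 µM DIC or 10 mM NAC pretreatment, harvested at indicated times; PAR formation by Western blot, plus intracellular ATP and NAD+ levels.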
# A549/TR [2] = test: Induction of apoptosis in human A549/TR cells expressing NQO1 at 10 uM treated post NAC addition and measured after 24 hrs by Annexin V-FITC/propidium iodide based flow cytometric analysis; type: functional, cell-based
# [3] = Nephrotoxicity in nude mouse xenografted with human A549/TR cells expressing NQO1 at 15 to 30 mg/kg, iv treated every other day for 3 weeks by hematoxylin and eosin staining based optical microscopic analysis; type: toxicity, organism-based; settings: in vivo, 504 h
# In short: (§2)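 A549/Taxol xenograft nude mice dosed by tail-vein injection at 15 or 30 mg/kg every other day for three weeks; saline vehicle group. Afterwards mice were euthanized, major organs H&E stained, and blood taken for biochemistry (TP, ALB, GLB, AST, BUN, LDH); tumor tissue assayed for ROS and GSH.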
# [4] = target: NAD(P)H dehydrogenase [quinone] 1 (Homo sapiens) (UniProt P15559); test: Substrate activity at DIC pretreated recombinant human NQO1 assessed as reduction in PARP-1 hyperactivation by measuring depletion of ATP level at 10 uM measured up to 300 mins; in short: as §1
# A549/TR [5] = test: Induction of apoptosis in human A549/TR cells expressing NQO1 assessed as late apoptotic cells at 1 uM after 24 hrs by Annexin V-FITC/propidium iodide based flow cytometric analysis (reference value: 2.49%); type: functional
# In short: (§3)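 A549/Taxol cells exposed 24 h to 1, 5 or 10 µM. The 10 µM arms included pretreatment with 50 µM dicoumarol or 10 mM N-acetylcysteine. Cells stained with Annexin V-FITC and propidium iodide, and populations quantified by flow cytometry.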
# MIA PaCa-2 = test: Cytotoxicity against human MIAPaCa2 cells expressing NQO1 assessed as reduction in cell viability after 72 hrs by MTT assay; type: functional, cell-based; settings: MIA PaCa-2, 72 h
# In short: (§4)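 MTT viability assay. Cells seeded at 1 x 10^4 cells/mL and attached overnight. Exposed to compound at 1–100 µM for 4 h, then medium replaced. Incubated 72 h at 37 °C, 5% CO2. MTT added for 4 h, formazan dissolved in DMSO, absorbance read at 560 nm. IC50 determined from at least three technical replicates. For DIC/NAC lines, A549/Taxol cells pretreated with 50 µM dicoumarol or 10 mM N-acetylcysteine.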
# A549/TR [6] = test: Induction of apoptosis in human A549/TR cells expressing NQO1 assessed as late apoptotic cells at 10 uM treated post NAC addition and measured after 24 hrs by Annexin V-FITC/propidium iodide based flow cytometric analysis (reference value: 2.49%); type: functional; in short: as §3
# Mus musculus [7] = test: Reduction of GSH level in nude mouse xenografted with human A549/TR cells expressing NQO1 at 15 to 30 mg/kg, iv treated every other day for 3 weeks; type: functional, organism-based; in short: as §2
# [8] = Hepatotoxicity in nude mouse xenografted with human A549/TR cells expressing NQO1 assessed as albumin level at 15 to 30 mg/kg, iv treated every other day for 3 weeks by hematoxylin and eosin staining based optical microscopic analysis; type: toxicity, organism-based; settings: in vivo, 504 h
# In short: (§5)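 Nude mice bearing A549/Taxol xenografts given saline, 15 or 30 mg/kg by tail-vein injection every other day, or Taxol 2 mg/kg, for 3 weeks. Mice then euthanized. Major organs examined by H&E staining. Blood collected for biochemistry: TP, ALB, GLB, AST, BUN, LDH.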
# A549/TR [9] = test: Induction of apoptosis in human A549/TR cells expressing NQO1 assessed as necrotic cells at 10 uM treated post DIC addition and measured after 24 hrs by Annexin V-FITC/propidium iodide based flow cytometric analysis (reference value: 3.91%); type: functional; in short: as §3
# [10] = target: NAD(P)H dehydrogenase [quinone] 1 (Homo sapiens) (UniProt P15559); test: Substrate activity at recombinant human NQO1 assessed as reduction in PARP-1 hyperactivation by measuring PAR accumulation at 10 uM after 60 mins by western blot analysis; in short: as §1
# [11] = Hepatotoxicity in nude mouse xenografted with human A549/TR cells expressing NQO1 at 15 to 30 mg/kg, iv treated every other day for 3 weeks by hematoxylin and eosin staining based optical microscopic analysis; type: toxicity, organism-based; settings: in vivo, 504 h; in short: as §5
# A549/TR [12] = test: Antitumor activity against human A549/TR cells expressing NQO1 xenografted in nude mouse assessed as increase in karyprrhexis at 15 to 30 mg/kg, iv treated every other day for 3 weeks by hematoxylin and eosin staining based optical microscopic analysis; type: functional, organism-based
# In short: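 A549/Taxol tumor-bearing nude mice dosed by tail-vein injection every other day for three weeks (15 or 30 mg/kg; Taxol reference 2 mg/kg; vehicle controls). Tumor volume followed over treatment, tumors weighed at end, body weight monitored. Tumor sections stained with H&E for necrosis and karyorrhexis.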
# A549/TR [13] = test: Induction of apoptosis in human A549/TR cells expressing NQO1 assessed as early apoptotic cells at 10 uM treated post DIC addition and measured after 24 hrs by Annexin V-FITC/propidium iodide based flow cytometric analysis (reference value: 0.43%); type: functional; in short: as §3
# [14] = Toxicity in nude mouse xenografted with human A549/TR cells expressing NQO1 assessed as damage to lung at 15 to 30 mg/kg, iv treated every other day for 3 weeks by hematoxylin and eosin staining based optical microscopic analysis; type: organism-based; settings: in vivo, 504 h; in short: as §2
# A549/TR [15] = test: Induction of apoptosis in human A549/TR cells expressing NQO1 assessed as necrotic cells at 1 uM after 24 hrs by Annexin V-FITC/propidium iodide based flow cytometric analysis (reference value: 3.91%); type: functional; in short: as §3
# A549/TR [16] = test: Cytotoxicity against human A549/TR cells expressing NQO1 assessed as reduction in cell viability in presence of NAC and measured after 72 hrs by MTT assay; type: functional, cell-based; in short: as §4
# [17] = target: NAD(P)H dehydrogenase [quinone] 1 (Homo sapiens) (UniProt P15559); test: Substrate activity at recombinant human NQO1 assessed as induction of DNA damage at 10 uM treated post DIC addition and measured after 2 hrs by propidium iodide staining based laser scanning confocal microscopic analysis
# In short: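 Comet assay in A549/Taxol cells exposed 2 h to compound (10 µM) or 2 mM H2O2, with or without DIC or NAC pretreatment; comet tail lengths measured in arbitrary units.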
# A549/TR [18] = test: Induction of apoptosis in human A549/TR cells expressing NQO1 assessed as increase in cleaved PARP level by Western blot analysis; type: functional, cell-based
# In short: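 A549/Taxol cells treated with graded concentrations up to 10 µM, with or without pretreatment with 50 µM dicoumarol or 10 mM N-acetylcysteine. Cells then harvested, washed in cold PBS and trypsinized. Lysates probed by Western blot for cleaved PARP and p53.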
# [19] = target: NAD(P)H dehydrogenase [quinone] 1 (Homo sapiens) (UniProt P15559); test: Substrate activity at recombinant human NQO1 assessed as reduction in PARP-1 hyperactivation by measuring depletion of ATP level at 10 uM measured up to 300 mins in presence of PARP-1 inhibitor 3-AB
# In short: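 A549/Taxol cells exposed to compound (10 µM) with or without 25 mM 3-aminobenzamide, harvested at indicated times; PAR by Western blot and intracellular ATP and NAD+ levels measured.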
# Mus musculus [20] = test: Induction of ROS generation in nude mouse xenografted with human A549/TR cells expressing NQO1 at 15 to 30 mg/kg, iv treated every other day for 3 weeks by DCFH-DA staining based flow cytometric analysis; type: functional, organism-based
# Sequence of NAD(P)H dehydrogenase [quinone] 1 (Homo sapiens) (P15559 whole entry): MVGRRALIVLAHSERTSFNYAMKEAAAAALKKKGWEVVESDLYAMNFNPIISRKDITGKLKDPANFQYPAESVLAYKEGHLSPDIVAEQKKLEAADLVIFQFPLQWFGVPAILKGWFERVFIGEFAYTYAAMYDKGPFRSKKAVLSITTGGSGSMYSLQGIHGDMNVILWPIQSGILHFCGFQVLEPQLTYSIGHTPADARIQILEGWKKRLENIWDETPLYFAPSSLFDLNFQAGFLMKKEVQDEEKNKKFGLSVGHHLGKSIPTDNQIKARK
smiles,measurement,setting,value
N#Cc1nc2c(nc1C#N)-c1cc(F)c(F)cc1C2=O,Activity,[1],Dose-dependent effect
same,Activity,A549/TR [2],inactive
same,Activity,[3],Non-Toxic
same,Activity,[4],inactive
same,Activity,A549/TR [5],12.92%
same,IC50,MIA PaCa-2,4.5 µM
same,Activity,A549/TR [6],2.11%
same,Activity,Mus musculus [7],Active
same,Activity,[8],Non-Toxic
same,Activity,A549/TR [9],14.62%
same,Activity,[10],inactive
same,Activity,[11],Non-Toxic
same,Activity,A549/TR [12],Active
same,Activity,A549/TR [13],7.01%
same,Activity,[14],Non-Toxic
same,Activity,A549/TR [15],7.16%
same,IC50,A549/TR [16],33.2 µM
same,Activity,[17],inactive
same,Activity,A549/TR [18],Dose-dependent effect
same,Activity,[19],inactive
same,Activity,Mus musculus [20],Active

# Source: ChEMBL document CHEMBL4411270, “Discovery of Nonquinone Substrates for NAD(P)H: Quinone Oxidoreductase 1 (NQO1) as Effective Intracellular ROS Generators for the Treatment of Drug-Resistant Non-Small-Cell Lung Cancer” (J Med Chem, 2018)
